As a reminder, the Ki is the equilibrium dissociation constant of an inhibitor or competing ligand from its target.

Calls of active or inactive are those of the source. The calls are words filed in the database; no cut-off is given here.

This passage reports inhibition and Ki results from ChEMBL document CHEMBL2010709, “Pinophilins A and B, inhibitors of mammalian A-, B-, and Y-family DNA polymerases and human cancer cell proliferation” (J Nat Prod, 2012).

The species entered for one assay is Bos taurus. Nature of the assay: Non-competitive inhibition of calf DNA polymerase alpha using ploy(dA)/oligo(dT)18 as substrate up to 30 uM by Lineweaver-Burk plot analysis. The method in brief: (§1)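 Kinetics ran in the standard pol assay at 37 °C for 60 min. Either poly(dA)/oligo(dT)18 (A/T = 2/1) or dTTP was varied, with inhibitor at 0, 10, 20 and 30 μM. Km and Vmax came from Lineweaver–Burk plots and Ki from Dixon plots. Pol α was purified from calf thymus by immunoaffinity chromatography.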

Assay [1] can be described thus: Competitive inhibition of calf DNA polymerase alpha using dTTP as substrate by Dixon plot analysis. Details: species or system Bos taurus. In a few lines: as §1
Assay [2] in a line: Non-competitive inhibition of calf DNA polymerase alpha using ploy(dA)/oligo(dT)18 as substrate by Dixon plot analysis. Details: species or system Bos taurus. In a few lines: as §1
The target in assay [3] is T1, DNA polymerase kappa (Homo sapiens, UniProt Q9UBT6).
T1 sequence (Q9UBT6 whole entry): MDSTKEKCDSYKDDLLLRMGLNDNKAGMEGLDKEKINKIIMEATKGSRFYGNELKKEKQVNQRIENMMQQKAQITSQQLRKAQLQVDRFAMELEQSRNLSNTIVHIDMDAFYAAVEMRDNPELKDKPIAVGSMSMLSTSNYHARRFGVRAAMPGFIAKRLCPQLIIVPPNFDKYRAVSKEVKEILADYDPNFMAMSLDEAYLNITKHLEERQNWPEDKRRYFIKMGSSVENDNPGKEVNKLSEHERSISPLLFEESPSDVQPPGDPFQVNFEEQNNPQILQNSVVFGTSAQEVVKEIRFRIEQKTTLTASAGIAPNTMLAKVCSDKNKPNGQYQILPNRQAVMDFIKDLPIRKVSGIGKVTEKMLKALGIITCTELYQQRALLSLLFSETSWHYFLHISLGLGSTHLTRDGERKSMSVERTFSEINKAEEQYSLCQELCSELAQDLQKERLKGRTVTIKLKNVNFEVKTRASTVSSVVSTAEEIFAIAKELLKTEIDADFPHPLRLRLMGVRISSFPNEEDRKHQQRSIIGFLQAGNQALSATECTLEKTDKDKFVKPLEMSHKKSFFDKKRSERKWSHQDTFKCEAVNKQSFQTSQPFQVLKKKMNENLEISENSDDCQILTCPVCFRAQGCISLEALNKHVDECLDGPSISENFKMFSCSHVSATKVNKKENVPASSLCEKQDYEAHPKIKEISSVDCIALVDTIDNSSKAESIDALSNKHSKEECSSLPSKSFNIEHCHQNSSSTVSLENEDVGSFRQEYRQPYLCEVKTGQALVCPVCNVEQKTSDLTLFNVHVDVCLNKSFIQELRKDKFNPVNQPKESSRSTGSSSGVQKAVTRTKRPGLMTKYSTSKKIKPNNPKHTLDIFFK
Nature of the assay: Competitive inhibition of human C-terminal-His6-tagged DNA polymerase kappa expressed in Escherichia coli using dTTP as substrate by Dixon plot analysis. The method in brief: as §1

Assay [4] addresses T1, DNA polymerase kappa. The assay is described as follows: Non-competitive inhibition of human C-terminal-His6-tagged DNA polymerase kappa expressed in Escherichia coli using ploy(dA)/oligo(dT)18 as substrate by Dixon plot analysis. The method in brief:
as §1

For `C/C=C/C1=CC2=CC(=O)[C@@](C)(OC(=O)c3c(C)cc(O)cc3O)[C@@H](O)[C@@H]2CO1` [PINOPHILIN A], the inhibition result in the assay listed under Bos taurus is “Active”. In addition, the Ki in assay [1] was determined as 9.6 µM; in assay [2] it was 13.8 µM; at DNA polymerase kappa [3] it was 9.85 µM; on DNA polymerase kappa [4], 18.1 µM.
